# In ChEMBL document CHEMBL4627416, “Generation of Leads for γ-Secretase Modulation” (J Med Chem, 2020):
# Active and inactive are the calls of the source. The calls are words filed in the database; no cut-off is given here.
# Experiments:
# Cytochrome P450 3A4 = Cytochrome P450 3A4 (Homo sapiens, UniProt P08684); assay: Inhibition of CYP3A4 (unknown origin); assay type: ADME
# [1] = Drug level in brain of CD rat at 30 mg/kg, po measured after 3 hrs; assay type: ADME, organism-based; settings: read-out: Drug uptake
# How it was run: (§1)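 Male CD rats dosed orally at 3, 10 or 30 mg/kg. Total drug concentrations measured in plasma and brain 3 h after the dose. Values are geometric means of 10 (3 mg/kg), 15 (10 mg/kg) and 5 (30 mg/kg) animals.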
# [2] = Drug level in plasma of CD rat at 30 mg/kg, po measured after 3 hrs; assay type: ADME, organism-based; how it was run: as §1
# [3] = target: Voltage-gated inwardly rectifying potassium channel KCNH2 (Homo sapiens, UniProt Q12809); assay: Inhibition of MK499 binding to human ERG
# Sequence of Voltage-gated inwardly rectifying potassium channel KCNH2 (Q12809 whole entry): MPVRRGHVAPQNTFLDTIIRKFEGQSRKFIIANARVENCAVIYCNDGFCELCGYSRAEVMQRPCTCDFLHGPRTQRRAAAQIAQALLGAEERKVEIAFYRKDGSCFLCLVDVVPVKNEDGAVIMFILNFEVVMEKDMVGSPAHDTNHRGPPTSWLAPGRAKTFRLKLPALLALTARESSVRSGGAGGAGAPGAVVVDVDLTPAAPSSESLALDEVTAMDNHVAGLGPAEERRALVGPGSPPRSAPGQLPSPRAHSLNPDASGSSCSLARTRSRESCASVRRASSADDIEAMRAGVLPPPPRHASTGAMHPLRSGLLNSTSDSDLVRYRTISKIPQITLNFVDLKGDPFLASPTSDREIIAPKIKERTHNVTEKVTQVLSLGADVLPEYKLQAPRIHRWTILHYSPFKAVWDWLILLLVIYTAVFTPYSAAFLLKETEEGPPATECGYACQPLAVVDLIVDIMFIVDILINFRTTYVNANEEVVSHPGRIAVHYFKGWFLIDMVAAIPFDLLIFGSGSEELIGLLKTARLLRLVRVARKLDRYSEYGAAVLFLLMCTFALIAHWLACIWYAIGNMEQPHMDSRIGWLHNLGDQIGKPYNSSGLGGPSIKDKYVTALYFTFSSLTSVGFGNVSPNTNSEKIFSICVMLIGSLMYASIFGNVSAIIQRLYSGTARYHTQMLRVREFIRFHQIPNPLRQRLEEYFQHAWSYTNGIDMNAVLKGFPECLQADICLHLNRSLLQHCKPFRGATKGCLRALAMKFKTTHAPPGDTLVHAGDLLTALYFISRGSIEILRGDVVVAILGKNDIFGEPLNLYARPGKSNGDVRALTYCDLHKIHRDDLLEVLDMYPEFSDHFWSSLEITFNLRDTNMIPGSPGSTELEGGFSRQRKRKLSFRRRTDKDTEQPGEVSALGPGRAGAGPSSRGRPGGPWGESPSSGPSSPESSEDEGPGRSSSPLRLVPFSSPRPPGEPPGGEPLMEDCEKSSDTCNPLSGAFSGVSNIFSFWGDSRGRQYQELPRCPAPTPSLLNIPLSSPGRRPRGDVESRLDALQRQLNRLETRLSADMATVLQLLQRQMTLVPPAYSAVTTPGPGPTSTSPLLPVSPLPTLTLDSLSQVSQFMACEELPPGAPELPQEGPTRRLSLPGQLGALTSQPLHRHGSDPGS
# [4] = target: T1, Nuclear receptor subfamily 1 group I member 2 (Homo sapiens, UniProt O75469); assay: Inhibition of PXR (unknown origin); assay type: ADME
# T1 sequence (O75469 whole entry): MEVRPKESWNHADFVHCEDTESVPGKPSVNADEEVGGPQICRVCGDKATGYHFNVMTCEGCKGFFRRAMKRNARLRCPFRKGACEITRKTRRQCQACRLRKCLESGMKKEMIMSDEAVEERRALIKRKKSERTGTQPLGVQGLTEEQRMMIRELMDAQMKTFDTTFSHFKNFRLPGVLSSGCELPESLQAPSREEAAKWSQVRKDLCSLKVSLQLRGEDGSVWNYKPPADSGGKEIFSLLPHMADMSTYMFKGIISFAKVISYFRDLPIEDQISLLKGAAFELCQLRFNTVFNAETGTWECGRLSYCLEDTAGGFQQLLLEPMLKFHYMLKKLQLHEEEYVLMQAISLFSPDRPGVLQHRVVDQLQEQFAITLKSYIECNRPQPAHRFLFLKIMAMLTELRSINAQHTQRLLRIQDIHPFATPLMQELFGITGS
# HEK293 = assay: Effect on total Abeta40 levels in HEK293 cells transfected with human APP with Swedish and London familial AD mutation incubated for 5 hrs by sandwich immuno-assay; assay type: functional, cell-based; settings: HEK293, 5 h
# [5] = Apparent permeability of the compound; assay type: ADME; settings: not told
# Cytochrome P450 2C9 = Cytochrome P450 2C9 (Homo sapiens, UniProt P11712); assay: Inhibition of CYP2C9 (unknown origin); assay type: ADME
# Sequence of Cytochrome P450 2C9 (P11712 whole entry): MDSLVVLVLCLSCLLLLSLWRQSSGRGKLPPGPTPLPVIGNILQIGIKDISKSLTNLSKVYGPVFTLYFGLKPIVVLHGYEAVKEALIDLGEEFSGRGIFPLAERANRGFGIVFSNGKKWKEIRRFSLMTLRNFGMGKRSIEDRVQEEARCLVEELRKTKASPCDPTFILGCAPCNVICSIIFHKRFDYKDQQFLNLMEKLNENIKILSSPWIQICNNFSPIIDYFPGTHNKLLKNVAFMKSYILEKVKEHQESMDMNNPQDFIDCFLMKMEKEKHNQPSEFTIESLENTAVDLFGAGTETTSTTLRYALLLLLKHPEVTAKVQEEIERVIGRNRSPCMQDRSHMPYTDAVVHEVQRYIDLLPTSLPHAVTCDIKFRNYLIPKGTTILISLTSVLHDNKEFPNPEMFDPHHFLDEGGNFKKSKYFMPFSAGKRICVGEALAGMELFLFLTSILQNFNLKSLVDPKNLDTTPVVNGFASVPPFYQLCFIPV
# Gamma-secretase = assay: Modulation of gamma secretase in HEK293 cells transfected with human APP with Swedish and London familial AD mutation assessed as reduction in Abeta42 levels incubated for 5 hrs by sandwich immuno-assay; assay type: cell-based
# Cytochrome P450 2D6 = Cytochrome P450 2D6 (Homo sapiens, UniProt P10635); assay: Inhibition of CYP2D6 (unknown origin); assay type: ADME
# Sequence of Cytochrome P450 2D6 (P10635 whole entry): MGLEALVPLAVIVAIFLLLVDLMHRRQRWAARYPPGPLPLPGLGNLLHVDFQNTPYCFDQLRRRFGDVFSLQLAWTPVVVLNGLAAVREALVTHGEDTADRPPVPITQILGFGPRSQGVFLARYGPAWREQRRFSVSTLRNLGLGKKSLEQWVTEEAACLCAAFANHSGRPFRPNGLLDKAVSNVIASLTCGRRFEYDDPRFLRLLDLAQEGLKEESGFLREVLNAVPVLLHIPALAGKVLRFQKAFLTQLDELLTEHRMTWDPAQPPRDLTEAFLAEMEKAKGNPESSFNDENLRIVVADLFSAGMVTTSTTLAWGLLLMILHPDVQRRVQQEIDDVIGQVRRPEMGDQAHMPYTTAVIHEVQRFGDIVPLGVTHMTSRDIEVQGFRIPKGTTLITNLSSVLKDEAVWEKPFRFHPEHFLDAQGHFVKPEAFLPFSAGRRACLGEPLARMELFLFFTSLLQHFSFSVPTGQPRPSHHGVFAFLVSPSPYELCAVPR
# [6] = Volume of distribution at steady state in CD rat at 1 mg/kg, iv; assay type: ADME, organism-based; settings: in vivo, read-out: Vdss
# How it was run: (§2)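 Male CD rats, single 1 mg/kg intravenous dose. Clearance, steady-state volume of distribution and mean residence time taken from the plasma concentration-time data. Values are the average of two experiments.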
# Rattus norvegicus [7] = assay: Reduction of Abeta42 protein level in CD rat at 30 mg/kg, po measured after 3 hrs relative to control; assay type: functional; design: scale not given: the % may be the effect or the level left
# How it was run: (§3)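 Male CD rats given a single oral dose (1-30 mg/kg). CSF Aβ42 measured 3 h after the dose and expressed as reduction relative to control levels. In the dose-response study, geometric means are of 29 animals (3 and 10 mg/kg groups) and 10 animals (30 mg/kg group).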
# [8] = Drug level in brain of CD rat at 10 mg/kg, po measured after 3 hrs; assay type: ADME, organism-based; settings: read-out: Drug uptake; how it was run: as §1
# [9] = Protein binding in rat plasma; assay type: ADME, cell-free; settings: read-out: PPB (converted)
# Rattus norvegicus [10] = assay: Reduction of Abeta42 protein level in CD rat at 3 to 30 mg/kg, po measured after 3 hrs relative to control; assay type: functional, organism-based; how it was run: as §3
# Rattus norvegicus [11] = assay: Reduction of Abeta42 protein level in CD rat at 1 mg/kg, po measured after 3 hrs relative to control; assay type: functional, organism-based; how it was run: as §3
# [12] = AUC (0 to infinity) in CD rat at 2 mg/kg, po; assay type: ADME, organism-based; design: dose 2 mg/kg, route oral, time infinity; settings: in vivo
# How it was run: (§4)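 Male CD rats, single 2 mg/kg oral dose. Plasma drug concentration-time profile used for AUC(0-∞), Cmax and oral bioavailability (F%). Values are the average of two experiments.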
# Rattus norvegicus [13] = assay: Reduction of Abeta42 protein level in CD rat at 10 mg/kg, po measured after 3 hrs relative to control; assay type: functional; design: scale not given: the % may be the effect or the level left; how it was run: as §3
# [14] = Drug level in plasma of CD rat at 3 mg/kg, po measured after 3 hrs; assay type: ADME, organism-based; how it was run: as §1
# [15] = Drug level in plasma of CD rat at 10 mg/kg, po measured after 3 hrs; assay type: ADME, organism-based; how it was run: as §1
# [16] = MRT in CD rat at 1 mg/kg, iv; assay type: ADME, organism-based; settings: in vivo; how it was run: as §2
# [17] = Cmax in CD rat at 2 mg/kg, po; assay type: ADME, organism-based; design: dose 2 mg/kg, route oral; settings: in vivo; how it was run: as §4
# [18] = Drug level in brain of CD rat at 3 mg/kg, po measured after 3 hrs; assay type: ADME, organism-based; settings: read-out: Drug uptake; how it was run: as §1
# [19] = Selectivity index, ratio of IC50 for effect on total Abeta40 levels in HEK293 cells transfected with human APP with Swedish and London familial AD mutation incubated for 5 hrs by sandwich immuno-assay to IC50 for modulation of gamma secretase in HEK293 cells transfected with human APP with Swedish and London familial AD mutation assessed as reduction in Abeta42 levels incubated for 5 hrs by sandwich immuno-assay
# [20] = tested on: rat MDR1A (P-glycoprotein); assay: Efflux ratio in pig LLC-PK1 cells transfected with rat MDR1A; assay type: ADME, cell-based, Sus scrofa
# How it was run: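 Rat P-gp efflux measured in LLC-PK1 cells transfected with rat MDR1A. Reported as the ratio of B-to-A over A-to-B transport.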
# [21] = Clearance in CD rat at 1 mg/kg, iv; assay type: ADME, organism-based; settings: in vivo; how it was run: as §2
# [22] = Oral bioavailability CD rat at 2 mg/kg; assay type: ADME, organism-based; settings: in vivo; how it was run: as §4
# Rattus norvegicus [23] = assay: Reduction of Abeta42 protein level in CD rat at 3 mg/kg, po measured after 3 hrs relative to control; assay type: functional; design: scale not given: the % may be the effect or the level left; how it was run: as §3
# Sequence of Cytochrome P450 3A4 (P08684 whole entry): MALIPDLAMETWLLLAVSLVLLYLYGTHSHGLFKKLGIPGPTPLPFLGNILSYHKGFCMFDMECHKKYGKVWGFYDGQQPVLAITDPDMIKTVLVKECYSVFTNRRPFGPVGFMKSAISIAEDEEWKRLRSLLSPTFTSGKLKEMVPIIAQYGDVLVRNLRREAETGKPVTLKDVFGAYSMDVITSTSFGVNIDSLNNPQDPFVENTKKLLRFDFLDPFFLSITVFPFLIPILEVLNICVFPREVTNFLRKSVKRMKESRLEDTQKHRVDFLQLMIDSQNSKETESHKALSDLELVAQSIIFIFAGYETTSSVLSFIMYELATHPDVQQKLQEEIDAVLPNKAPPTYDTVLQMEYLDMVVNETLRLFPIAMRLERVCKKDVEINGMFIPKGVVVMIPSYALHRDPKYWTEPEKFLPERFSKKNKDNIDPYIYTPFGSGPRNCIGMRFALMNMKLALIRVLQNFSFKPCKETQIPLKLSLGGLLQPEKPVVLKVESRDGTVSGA
smiles,measurement,setting,value
COc1cc(C2=CC3=NOC[C@H](c4cc(F)c(F)c(F)c4)N3CCC2)ccc1-n1cnc(C)c1,IC50,Cytochrome P450 3A4,30 µM
same,concentration at 3 h,[1],1.3 µM
same,concentration at 3 h,[2],1.4 µM
same,IC50,[3],2.61 µM
same,IC50,[4],> 15 µM
same,IC50,HEK293,16 µM
same,Papp,[5],23 ×10⁻⁶ cm/s
same,IC50,Cytochrome P450 2C9,8 µM
same,IC50,Gamma-secretase,0.143 µM
same,IC50,Cytochrome P450 2D6,8 µM
COc1cc(/C=C2\CCCN3C2=NO[C@H](c2cc(F)cc(F)c2)[C@@H]3C)ccc1-n1cnc(C)c1,IC50,Cytochrome P450 3A4,16 µM
same,Vd,[6],1.1 L/kg
same,Activity,Rattus norvegicus [7],73%
same,concentration at 3 h,[1],7.5 µM
same,concentration at 3 h,[8],4.2 µM
same,fraction unbound,[9],0.005
same,Activity,Rattus norvegicus [10],Dose-dependent effect
same,Activity,Rattus norvegicus [11],inactive
same,AUC(0-inf),[12],8 µM·h
same,Activity,Rattus norvegicus [13],52%
same,concentration at 3 h,[2],8.8 µM
same,concentration at 3 h,[14],0.91 µM
same,IC50,[3],2.01 µM
same,concentration at 3 h,[15],4.83 µM
same,MRT,[16],1.7 h
same,Cmax,[17],1.3 µM
same,IC50,[4],15 µM
same,concentration at 3 h,[18],0.81 µM
same,Ratio IC50,[19],248
same,IC50,HEK293,12 µM
same,Papp,[5],17 ×10⁻⁶ cm/s
same,IC50,Cytochrome P450 2C9,33 µM
same,efflux ratio,[20],2.46
same,clearance,[21],10 mL/min/kg
same,IC50,Gamma-secretase,0.052 µM
same,bioavailability,[22],79%
same,Activity,Rattus norvegicus [23],24%
same,IC50,Cytochrome P450 2D6,49 µM
COc1cc(C2=CC3=NOC(CO)(c4ccc(F)cc4)N3CCO2)ccc1-n1cnc(C)c1 (stereo not given),IC50,Gamma-secretase,0.512 µM
COc1cc(/C=C2\CCCN3C2=NO[C@H](c2cc(F)c(F)c(F)c2)[C@@H]3C)ccc1-n1cnc(C)c1,IC50,Cytochrome P450 3A4,29 µM
same,Activity,Rattus norvegicus [7],80%
same,concentration at 3 h,[1],11.1 µM
same,concentration at 3 h,[2],13.1 µM
same,IC50,[3],1.61 µM
same,IC50,[4],> 10 µM
same,Ratio IC50,[19],>367
same,IC50,HEK293,> 20 µM
same,Papp,[5],14 ×10⁻⁶ cm/s
same,IC50,Cytochrome P450 2C9,37 µM
same,IC50,Gamma-secretase,0.055 µM
same,IC50,Cytochrome P450 2D6,49 µM
CCC(NC(=O)/C=C/c1ccc(-n2cnc(C)c2)c(OC)c1)c1ccc(F)cc1 (stereo not given),IC50,Gamma-secretase,0.462 µM
COc1cc(/C=C2\CCCN3C2=NO[C@H](c2cc(F)cc(F)c2)[C@@H]3C(C)C)ccc1-n1cnc(C)c1,Ratio IC50,[19],174
same,IC50,HEK293,19 µM
same,IC50,Gamma-secretase,0.113 µM
COc1cc(/C=C2\CCCN3C2=NO[C@@H](c2cc(F)cc(F)c2)[C@@H]3C)ccc1-n1cnc(C)c1,IC50,HEK293,> 20 µM
same,IC50,Gamma-secretase,9.29 µM
COc1cc(/C=C2\CCCN3C2=NO[C@H](c2cc(F)c(F)c(F)c2)[C@@H]3CO)ccc1-n1cnc(C)c1,Ratio IC50,[19],221
same,IC50,HEK293,15 µM
same,IC50,Gamma-secretase,0.069 µM
COc1cc(C2=NOCC3C(Oc4ccc(Cl)cc4C(F)(F)F)CCCN23)ccc1-n1cnc(C)c1 (stereo not given),IC50,Gamma-secretase,0.015 µM
COc1cc(/C=C2\CCCN3C2=NO[C@]3(CO)c2ccc(F)cc2)ccc1-n1cnc(C)c1,IC50,Gamma-secretase,0.029 µM
COc1cc(-c2nnc3n2CCCN3C(C)c2cc(F)c(F)c(F)c2)ccc1-n1cnc(C)c1 (stereo not given),IC50,Gamma-secretase,0.116 µM
COc1cc(C2=CC3=NO[C@H](c4cc(F)c(F)c(F)c4)CN3CCC2)ccc1-n1cnc(C)c1,IC50,Cytochrome P450 3A4,34 µM
same,Activity,Rattus norvegicus [7],52%
same,concentration at 3 h,[1],2.1 µM
same,concentration at 3 h,[2],14.2 µM
same,IC50,[3],3.35 µM
same,IC50,[4],> 30 µM
same,IC50,HEK293,14 µM
same,Papp,[5],22 ×10⁻⁶ cm/s
same,IC50,Cytochrome P450 2C9,18 µM
same,IC50,Gamma-secretase,0.107 µM
same,IC50,Cytochrome P450 2D6,48 µM
COc1cc(C(=O)N2CCCC(Cc3ccc(F)cc3)C2)ccc1-n1cnc(C)c1 (stereo not given),IC50,Gamma-secretase,1.55 µM
COc1cc(/C=C2\CCCN3C2=NOCC[C@@H]3c2cc(F)c(F)c(F)c2)ccc1-n1cnc(C)c1,IC50,Gamma-secretase,0.039 µM
COc1cc(C2=NOCC3C(Oc4cc(F)cc(F)c4)CCCN23)ccc1-n1cnc(C)c1 (stereo not given),IC50,Gamma-secretase,0.4 µM
COc1cc(/C=C2\CCCN3C2=NOC[C@@H]3c2ccc(F)cc2)ccc1-n1cnc(C)c1,IC50,Gamma-secretase,0.033 µM
COc1cc(/C=C2\CCCN3CC(c4cc(F)c(F)c(F)c4)ON=C23)ccc1-n1cnc(C)c1 (stereo not given),IC50,Gamma-secretase,0.048 µM
COc1cc(/C=C2\CCCN3C2=NOC[C@@H]3c2cc(F)c(F)c(F)c2)ccc1-n1cnc(C)c1,IC50,Gamma-secretase,0.037 µM
